Results as given in article PMC9890135 (Molecular Cancer Therapeutics, 2022).

Legend:
[1] = target: T1, AXL (Homo sapiens, UniProt P30530); assay: AXL phosphorylation in Hs 746T tumors in vivo; parameters: species or system mice
T1 sequence (P30530 26-894): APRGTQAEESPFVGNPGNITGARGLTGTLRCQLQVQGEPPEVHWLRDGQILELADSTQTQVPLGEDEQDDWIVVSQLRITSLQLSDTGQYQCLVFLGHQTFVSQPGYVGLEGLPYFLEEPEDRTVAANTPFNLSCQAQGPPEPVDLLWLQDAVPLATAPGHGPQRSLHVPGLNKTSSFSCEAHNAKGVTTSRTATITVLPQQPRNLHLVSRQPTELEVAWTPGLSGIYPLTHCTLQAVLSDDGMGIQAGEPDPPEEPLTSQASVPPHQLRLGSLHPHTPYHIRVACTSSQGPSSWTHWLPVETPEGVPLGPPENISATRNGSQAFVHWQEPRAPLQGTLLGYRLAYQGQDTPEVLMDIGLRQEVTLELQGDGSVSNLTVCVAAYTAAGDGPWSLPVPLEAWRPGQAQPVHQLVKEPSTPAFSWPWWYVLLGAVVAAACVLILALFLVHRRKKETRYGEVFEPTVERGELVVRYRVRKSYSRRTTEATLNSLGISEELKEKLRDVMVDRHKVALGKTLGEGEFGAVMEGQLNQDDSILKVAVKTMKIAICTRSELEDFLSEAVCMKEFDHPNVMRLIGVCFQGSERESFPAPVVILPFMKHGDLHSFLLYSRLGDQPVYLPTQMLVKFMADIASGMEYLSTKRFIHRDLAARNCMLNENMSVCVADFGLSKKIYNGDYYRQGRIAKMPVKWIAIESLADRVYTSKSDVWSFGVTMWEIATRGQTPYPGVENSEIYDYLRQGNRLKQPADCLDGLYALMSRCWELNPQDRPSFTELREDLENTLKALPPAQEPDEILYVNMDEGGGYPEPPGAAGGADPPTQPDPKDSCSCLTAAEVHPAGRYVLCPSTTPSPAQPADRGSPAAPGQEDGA
Method in brief: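 Hs 746T xenograft mice received single oral doses (30 or 100 mg/kg) or vehicle, n = 6/group. […] Tumour pAXL/AXL ratio reported as mean ± SEM, Mann–Whitney U test. Duration study: 100 mg/kg group sampled every 12 h up to 48 h.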

[2] = target: T1, AXL; assay: Inhibition of receptor phosphorylation, ELISA, A-172 cells/GAS6; assay type: cell-based
[3] = test system: primary human CD14+ monocyte-derived M2 macrophages; assay: Macrophage M2 to M1 repolarization; assay type: cell-based; settings: 2, 4, and 6 μmol/L XL092 for 7 days; 5 donors
Method in brief: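 CD14+ monocytes (1.0 × 10^6 cells/mL) differentiated 6 days into M2 macrophages, then cryopreserved. Thawed cells seeded at 2.0 × 10^5/well in M2 differentiation medium and exposed to 2, 4 or 6 μmol/L for 7 days at 37°C, 5% CO2, with medium and compound renewed on day 4; triplicate per donor, 5 donors. After Fc block, stained with anti-CD163 and 7-AAD. Viable CD163−/CD163+ ratio expressed as fold change versus DMSO.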

[4] = target: T2, MER (Homo sapiens, UniProt Q12866); assay: Inhibition of receptor phosphorylation, ELISA, MERTK-transfected 293A cells; assay type: cell-based
T2 sequence (Q12866 21-999): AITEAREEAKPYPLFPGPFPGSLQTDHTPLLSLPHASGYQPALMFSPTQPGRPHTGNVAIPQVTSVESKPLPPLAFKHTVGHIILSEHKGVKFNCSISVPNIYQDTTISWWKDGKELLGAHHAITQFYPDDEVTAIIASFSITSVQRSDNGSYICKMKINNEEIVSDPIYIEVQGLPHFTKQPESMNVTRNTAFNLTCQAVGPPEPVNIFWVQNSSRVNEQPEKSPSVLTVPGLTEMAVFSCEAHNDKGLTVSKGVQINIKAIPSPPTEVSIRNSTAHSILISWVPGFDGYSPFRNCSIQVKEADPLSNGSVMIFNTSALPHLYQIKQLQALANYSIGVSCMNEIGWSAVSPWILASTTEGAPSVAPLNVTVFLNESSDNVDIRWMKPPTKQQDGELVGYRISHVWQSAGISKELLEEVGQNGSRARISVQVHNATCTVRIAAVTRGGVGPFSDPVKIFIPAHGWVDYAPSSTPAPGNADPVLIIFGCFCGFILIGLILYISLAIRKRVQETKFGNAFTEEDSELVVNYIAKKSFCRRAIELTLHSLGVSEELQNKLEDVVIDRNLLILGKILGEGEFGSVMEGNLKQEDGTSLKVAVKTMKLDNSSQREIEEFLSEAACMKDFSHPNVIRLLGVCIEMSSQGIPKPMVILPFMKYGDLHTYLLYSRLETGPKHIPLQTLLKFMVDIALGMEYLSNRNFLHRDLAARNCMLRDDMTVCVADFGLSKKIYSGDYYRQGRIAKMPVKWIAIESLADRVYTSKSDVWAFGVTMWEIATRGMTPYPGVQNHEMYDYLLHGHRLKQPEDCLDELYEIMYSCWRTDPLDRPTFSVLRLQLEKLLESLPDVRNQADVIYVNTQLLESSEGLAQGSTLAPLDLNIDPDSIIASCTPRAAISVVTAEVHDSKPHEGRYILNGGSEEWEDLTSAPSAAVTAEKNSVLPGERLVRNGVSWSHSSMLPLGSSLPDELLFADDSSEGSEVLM

[5] = test system: Hs 746T tumors; assay: Hs 746T xenograft tumor growth; assay type: in vivo, mice; settings: 12 days, oral
Method in brief: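 Human tumour cells inoculated into the rear flank. Mice randomised at mean volumes of ~200 mm3 (Hs 746T), ~120 mm3 (MDA-MB-231), ~100 mm3 (NCI-H441) or ~90 mm3 (SNU-5). Oral gavage once daily with test compound or vehicle. Tumour volume and body weight measured at least twice weekly. […], using mean volumes at extraction and dosing start.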

[6] = test system: HUVEC cells; assay: Cellular proliferation, BrdU incorporation ELISA; assay type: cell-based; settings: Homo sapiens, 48 h, read-out: Proliferation IC50
Method in brief: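 HUVEC seeded at 1,500 cells/well in triplicate in VEGF-containing endothelial growth medium, overnight at 37°C, 5% CO2. Serial dilutions added for 48 h. BrdU labelling 2 h at 37°C, FixDenat 30 min at RT, anti-BrdU-POD 90 min at RT, washes, then chemiluminescent substrate read.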

[7] = target: MET (Homo sapiens, UniProt P08581); assay: Inhibition of receptor phosphorylation, ELISA, PC-3 cells/HGF; assay type: cell-based
[8] = humans; preliminary phase I data (NCT03845166); cited from earlier work

Chain of MET (P08581 25-1390): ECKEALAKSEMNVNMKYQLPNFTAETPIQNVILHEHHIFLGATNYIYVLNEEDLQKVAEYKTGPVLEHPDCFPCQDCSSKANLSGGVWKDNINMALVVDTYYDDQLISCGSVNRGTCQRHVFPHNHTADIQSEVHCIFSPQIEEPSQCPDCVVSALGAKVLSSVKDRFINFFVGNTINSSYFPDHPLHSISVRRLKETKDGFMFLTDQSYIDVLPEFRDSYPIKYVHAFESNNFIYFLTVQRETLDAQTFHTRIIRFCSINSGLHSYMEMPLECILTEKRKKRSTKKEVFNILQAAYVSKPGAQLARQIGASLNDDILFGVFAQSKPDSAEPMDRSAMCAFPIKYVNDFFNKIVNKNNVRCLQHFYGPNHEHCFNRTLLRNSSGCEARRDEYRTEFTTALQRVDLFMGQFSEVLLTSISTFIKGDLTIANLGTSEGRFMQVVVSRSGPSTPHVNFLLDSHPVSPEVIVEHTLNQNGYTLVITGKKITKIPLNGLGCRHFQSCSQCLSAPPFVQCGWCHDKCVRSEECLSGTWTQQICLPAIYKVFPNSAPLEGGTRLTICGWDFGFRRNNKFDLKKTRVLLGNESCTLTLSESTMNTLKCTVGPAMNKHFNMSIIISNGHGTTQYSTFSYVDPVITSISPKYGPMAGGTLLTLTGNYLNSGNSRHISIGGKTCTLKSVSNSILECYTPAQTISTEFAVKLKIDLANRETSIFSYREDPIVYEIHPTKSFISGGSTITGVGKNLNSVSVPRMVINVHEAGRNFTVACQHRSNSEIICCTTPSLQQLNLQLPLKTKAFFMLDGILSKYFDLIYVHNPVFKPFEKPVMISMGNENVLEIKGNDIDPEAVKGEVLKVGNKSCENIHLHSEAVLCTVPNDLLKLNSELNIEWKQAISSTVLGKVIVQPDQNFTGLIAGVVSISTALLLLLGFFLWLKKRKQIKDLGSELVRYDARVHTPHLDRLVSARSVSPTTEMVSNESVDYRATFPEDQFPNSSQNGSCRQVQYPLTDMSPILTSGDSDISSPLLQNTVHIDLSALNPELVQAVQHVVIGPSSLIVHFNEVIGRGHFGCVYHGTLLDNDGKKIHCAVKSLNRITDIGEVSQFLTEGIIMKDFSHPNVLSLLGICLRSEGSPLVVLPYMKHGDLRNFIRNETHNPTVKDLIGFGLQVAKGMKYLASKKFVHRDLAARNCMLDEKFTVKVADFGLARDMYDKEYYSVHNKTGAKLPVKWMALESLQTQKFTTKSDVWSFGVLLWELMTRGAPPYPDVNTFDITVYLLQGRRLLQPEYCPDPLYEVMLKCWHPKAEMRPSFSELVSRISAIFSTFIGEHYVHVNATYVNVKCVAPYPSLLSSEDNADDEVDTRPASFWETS

## CNC(=O)c1cc2c(Oc3ccc(NC(=O)C4(C(=O)Nc5ccc(F)cc5)CC4)cc3)ccnc2cc1OC [XL092]
[1]; Hs 746T model, single dose of 100 mg/kg
  duration of inhibition of AXL phosphorylation: approximately 24 hours
[1]; Hs 746T xenograft, single oral doses 30 or 100 mg/kg, P < 0.01
  tumor AXL phosphorylation relative to vehicle: significant decrease
[2]
  IC50: 3.89 ± 1.61 nM
[3]
  M1 (CD163-negative) to M2 (CD163-positive) ratio: dose-dependent increases
[4]
  IC50: 6.01 ± 1.56 nM
[5]; 1 mg/kg/day
  Tumor growth inhibition: 10.1%
[5]; 3 mg/kg/day
  Tumor growth inhibition: 35.6%
[5]; 10 mg/kg/day
  Tumor growth inhibition: 70.2%
[5]; 30 mg/kg/day
  Tumor growth inhibition: 94.9%
[6]
  IC50: 10.4 nM
[7]
  IC50: 11.9 ± 1.55 nM
[8]
  half-life: approximately 24 hours
